According to ChEMBL document CHEMBL2412964, “Discovery of novel tetrahydro-pyrazolo [4,3-c] pyridines for the treatment of neuropathic pain: synthesis and neuropharmacology” (Eur J Med Chem, 2013):

Legend:
Rattus norvegicus [1] = assay: Antinociceptive activity in Wistar rat chronic constriction injury model assessed as reversal of tactile allodynia at 100 mg/kg, ip after 120 mins (reference value: 4.1 +/- 2.1%); format: functional; conditions: route intraperitoneal
Rattus norvegicus [2] = assay: Antinociceptive activity in Wistar rat chronic constriction injury model assessed as reversal of spontaneous pain response at 100 mg/kg, ip after 60 mins (reference value: 4.6 +/- 0.6%); format: functional; conditions: route intraperitoneal
Rattus norvegicus [3] = assay: Antinociceptive activity in Wistar rat chronic constriction injury model assessed as reversal of tactile allodynia at 100 mg/kg, ip after 60 mins (reference value: 1.3 +/- 0.3%); format: functional; conditions: route intraperitoneal
Rattus norvegicus [4] = assay: Antinociceptive activity in Wistar rat partial sciatic nerve ligation model assessed as reversal of tactile allodynia at 100 mg/kg, ip after 120 mins relative to control; format: functional; conditions: route intraperitoneal
Rattus norvegicus [5] = assay: Antinociceptive activity in Wistar rat partial sciatic nerve ligation model assessed as reversal of mechanical allodynia at 100 mg/kg, ip after 60 mins (reference value: 2.8 +/- 0.3%); format: functional; conditions: route intraperitoneal
Rattus norvegicus [6] = assay: Antinociceptive activity in Wistar rat chronic constriction injury model assessed as reversal of mechanical allodynia at 100 mg/kg, ip after 60 mins (reference value: 4.9 +/- 1.0%); format: functional; conditions: route intraperitoneal
Rattus norvegicus [7] = assay: Antinociceptive activity in Wistar rat partial sciatic nerve ligation model assessed as reversal of cold allodynia at 100 mg/kg, ip after 60 mins (reference value: 2.5 +/- 0.3%); format: functional; conditions: route intraperitoneal
Rattus norvegicus [8] = assay: Antinociceptive activity in Wistar rat partial sciatic nerve ligation model assessed as reversal of spontaneous pain response at 100 mg/kg, ip after 30 mins (reference value: 3.2 +/- 0.3%); format: functional; conditions: route intraperitoneal
Rattus norvegicus [9] = assay: Antinociceptive activity in Wistar rat partial sciatic nerve ligation model assessed as reversal of spontaneous pain response at 100 mg/kg, ip after 60 mins (reference value: 2.9 +/- 0.3%); format: functional; conditions: route intraperitoneal
Rattus norvegicus [10] = assay: Antinociceptive activity in Wistar rat chronic constriction injury model assessed as reversal of cold allodynia at 100 mg/kg, ip after 30 mins (reference value: 0.6 +/- 2.7%); format: functional; conditions: route intraperitoneal
Rattus norvegicus [11] = assay: Antinociceptive activity in Wistar rat partial sciatic nerve ligation model assessed as reversal of spontaneous pain response at 100 mg/kg, ip after 120 mins (reference value: 1.2 +/- 0.1%); format: functional; conditions: route intraperitoneal
Rattus norvegicus [12] = assay: Antinociceptive activity in Wistar rat partial sciatic nerve ligation model assessed as reversal of cold allodynia at 100 mg/kg, ip after 120 mins (reference value: 1.5 +/- 0.5%); format: functional; conditions: route intraperitoneal
Rattus norvegicus [13] = assay: Antinociceptive activity in Wistar rat partial sciatic nerve ligation model assessed as reversal of tactile allodynia at 100 mg/kg, ip after 30 mins (reference value: 7.7 +/- 0.7%); format: functional; conditions: route intraperitoneal
Rattus norvegicus [14] = assay: Antinociceptive activity in Wistar rat chronic constriction injury model assessed as reversal of cold allodynia at 100 mg/kg, ip after 120 mins (reference value: 5.4 +/- 1.9%); format: functional; conditions: route intraperitoneal
Rattus norvegicus [15] = assay: Antinociceptive activity in Wistar rat partial sciatic nerve ligation model assessed as reversal of tactile allodynia at 100 mg/kg, ip after 60 mins (reference value: 12.5 +/- 1.2%); format: functional; conditions: route intraperitoneal
Rattus norvegicus [16] = assay: Antinociceptive activity in Wistar rat partial sciatic nerve ligation model assessed as reversal of cold allodynia at 100 mg/kg, ip after 30 mins (reference value: 4.1 +/- 1.0%); format: functional; conditions: route intraperitoneal
Rattus norvegicus [17] = assay: Antinociceptive activity in Wistar rat chronic constriction injury model assessed as reversal of mechanical allodynia at 100 mg/kg, ip after 120 mins (reference value: 5.3 +/- 0.5%); format: functional; conditions: route intraperitoneal
Rattus norvegicus [18] = assay: Antinociceptive activity in Wistar rat chronic constriction injury model assessed as reversal of spontaneous pain response at 100 mg/kg, ip after 30 mins (reference value: 8.9 +/- 4.6%); format: functional; conditions: route intraperitoneal
Rattus norvegicus [19] = assay: Antinociceptive activity in Wistar rat chronic constriction injury model assessed as reversal of mechanical allodynia at 100 mg/kg, ip after 30 mins (reference value: 4.7 +/- 2.1%); format: functional; conditions: route intraperitoneal
Rattus norvegicus [20] = assay: Antinociceptive activity in Wistar rat partial sciatic nerve ligation model assessed as reversal of mechanical allodynia at 100 mg/kg, ip after 30 mins (reference value: 2.9 +/- 0.3%); format: functional; conditions: route intraperitoneal
Rattus norvegicus [21] = assay: Antinociceptive activity in Wistar rat partial sciatic nerve ligation model assessed as reversal of mechanical allodynia at 100 mg/kg, ip after 120 mins (reference value: 2.9 +/- 0.3%); format: functional; conditions: route intraperitoneal
Rattus norvegicus [22] = assay: Antinociceptive activity in Wistar rat chronic constriction injury model assessed as reversal of spontaneous pain response at 100 mg/kg, ip after 120 mins (reference value: 4.5 +/- 0.2%); format: functional; conditions: route intraperitoneal
Rattus norvegicus [23] = assay: Antinociceptive activity in Wistar rat chronic constriction injury model assessed as reversal of tactile allodynia at 100 mg/kg, ip after 30 mins (reference value: 3.4 +/- 0.8%); format: functional; conditions: route intraperitoneal
Rattus norvegicus [24] = assay: Antinociceptive activity in Wistar rat chronic constriction injury model assessed as reversal of cold allodynia at 100 mg/kg, ip after 60 mins (reference value: 6.3 +/- 1.9%); format: functional; conditions: route intraperitoneal
Mus musculus [25] = assay: Antinociceptive activity in Swiss albino mouse assessed as inhibition of formalin-induced flinching at 100 mg/kg administered 30 mins prior to test measured up to 5 mins relative to control; format: functional
Mus musculus [26] = assay: Neurotoxicity in Swiss albino mouse assessed as minimal motor impairment at 300 mg/kg after 4 hrs by rotarod test; format: toxicity, organism-based; parameters: dose 300 mg/kg; conditions: in vivo
Outline: (§1)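 Swiss albino mice of either sex, 20-25 g, dosed at 30, 100 and 300 mg/kg, three per group. Minimal motor impairment scored by rotarod at 0.5 and 4.0 h after dosing. Reported value is the lowest dose giving impairment in half or more of the mice.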

Mus musculus [27] = assay: Neurotoxicity in Swiss albino mouse assessed as minimal motor impairment at 300 mg/kg after 0.5 hrs by rotarod test; format: toxicity, organism-based; parameters: dose 300 mg/kg; conditions: in vivo; outline: as §1
Mus musculus [28] = assay: Antinociceptive activity in Swiss albino mouse assessed as inhibition of formalin-induced flinching at 100 mg/kg administered 30 mins prior to test measured for 10 to 30 mins relative to control; format: functional
Mus musculus [29] = assay: Antinociceptive activity in Swiss albino mouse assessed as inhibition of acetic acid-induced writhing at 100 mg/kg administered 30 mins prior to acetic acid-challenge measured for 30 mins relative to control; format: functional
Outline: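 Swiss albino mice (20–25 g, either sex); writhing induced by i.p. 0.1 mL of 2.0% v/v acetic acid given half an hour after test compound dosing.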

SMILES | Activity (Rattus norvegicus [1]) [%] | Activity (Rattus norvegicus [2]) [%] | Activity (Rattus norvegicus [3]) [%] | Activity (Rattus norvegicus [4]) [%] | Activity (Rattus norvegicus [5]) [%] | Activity (Rattus norvegicus [6]) [%] | Activity (Rattus norvegicus [7]) [%] | Activity (Rattus norvegicus [8]) [%] | Activity (Rattus norvegicus [9]) [%] | Activity (Rattus norvegicus [10]) [%] | Activity (Rattus norvegicus [11]) [%] | Activity (Rattus norvegicus [12]) [%] | Activity (Rattus norvegicus [13]) [%] | Activity (Rattus norvegicus [14]) [%] | Activity (Rattus norvegicus [15]) [%] | Activity (Rattus norvegicus [16]) [%] | Activity (Rattus norvegicus [17]) [%] | Activity (Rattus norvegicus [18]) [%] | Activity (Rattus norvegicus [19]) [%] | Activity (Rattus norvegicus [20]) [%] | further results
NCC1(CC(=O)O)CCCCC1 [GABAPENTIN] | 50.7 | 91.2 | 59.4 | 58.5 | 91.3 | 78.6 | 58.2 | 92.9 | 94.2 | 58 | 82.4 | 32.1 | 43.1 | 35.6 | 56.1 | 54.1 | 75.7 | 71.2 | 92.9 | 86.2 | Activity (Rattus norvegicus [21]): 55.8%; Activity (Rattus norvegicus [22]): 88.8%; Activity (Rattus norvegicus [23]): 35.4%; Activity (Rattus norvegicus [24]): 42.9%
CCN1CCc2c(c(C)nn2C(=O)Nc2cc(C)ccc2F)C1 | 13.7 | 11 | 9.9 | 3.5 | 40.2 | 42.9 | 16 | 57.6 | 26.6 | 15 | 17.3 | 7.9 | 20.2 | 2.8 | 15.1 | 13 | 14.3 | 15 | 35.7 | 44.8 | inhibition in vivo at 100 mg/kg (Mus musculus [25]): 5.2%; Activity (Mus musculus [26]): Non-toxic; Activity (Mus musculus [27]): Non-toxic; inhibition in vivo at 100 mg/kg (Mus musculus [28]): 15%; inhibition in vivo at 100 mg/kg (Mus musculus [29]): 10.5%; Activity (Rattus norvegicus [21]): 18.2%; Activity (Rattus norvegicus [22]): 51.8%; Activity (Rattus norvegicus [23]): 6.6%; Activity (Rattus norvegicus [24]): 21.2%
CCN1CCc2c(c(C(C)(C)C)nn2C(=O)Nc2cc(C)ccc2F)C1 | 4.5 | 20.5 | 12.2 | 4.5 | 12.1 | 12.7 | 16.4 | 15.5 | 9.9 | 3.4 | 7.5 | 19.3 | 12.2 | 12 | 12.2 | 19.3 | 8.8 | 14.4 | 13.8 | 12.1 | inhibition in vivo at 100 mg/kg (Mus musculus [25]): 7%; Activity (Mus musculus [26]): Non-toxic; Activity (Mus musculus [27]): Non-toxic; inhibition in vivo at 100 mg/kg (Mus musculus [28]): 60.5%; inhibition in vivo at 100 mg/kg (Mus musculus [29]): 17.5%; Activity (Rattus norvegicus [21]): 8.8%; Activity (Rattus norvegicus [22]): 53.9%; Activity (Rattus norvegicus [23]): 19.7%; Activity (Rattus norvegicus [24]): 7.1%
CCN1CCc2c(c(C(C)(C)C)nn2C(=O)Nc2ccc(Cl)cc2)C1 | 12.8 | 22.3 | 13.8 | 28.5 | 16.7 | 11.7 | 17.2 | 20.9 | 13.9 | 17.8 | 6.3 | 10.6 | 15.1 | 10.5 | 3.5 | 18.2 | 2.2 | 18.3 | 20 | 11.1 | inhibition in vivo at 100 mg/kg (Mus musculus [25]): 3.5%; Activity (Mus musculus [26]): Non-toxic; Activity (Mus musculus [27]): Non-toxic; inhibition in vivo at 100 mg/kg (Mus musculus [28]): 68.3%; inhibition in vivo at 100 mg/kg (Mus musculus [29]): 15.8%; Activity (Rattus norvegicus [21]): 11.1%; Activity (Rattus norvegicus [22]): 12.5%; Activity (Rattus norvegicus [23]): 13.8%; Activity (Rattus norvegicus [24]): 10.8%
CCN1CCc2c(c(C)nn2C(=O)Nc2ccc(F)cc2F)C1 | 67 | 63.6 | 69.6 | 39.2 | 58.9 | 58.9 | 35.4 | 59.2 | 28.2 | 72.7 | 14.7 | 40 | 58.3 | 40.6 | 41.7 | 58.7 | 63.3 | 69.3 | 62.1 | 62.1 | inhibition in vivo at 100 mg/kg (Mus musculus [25]): 7.8%; Activity (Mus musculus [26]): Non-toxic; Activity (Mus musculus [27]): Non-toxic; inhibition in vivo at 100 mg/kg (Mus musculus [28]): 14.3%; inhibition in vivo at 100 mg/kg (Mus musculus [29]): 76.3%; Activity (Rattus norvegicus [21]): 63.3%; Activity (Rattus norvegicus [22]): 72.8%; Activity (Rattus norvegicus [23]): 39.3%; Activity (Rattus norvegicus [24]): 53.1%
CCN1CCc2c(c(C)nn2C(=O)Nc2ccc(Cl)cc2)C1 | 19.7 | 15 | 8 | 14.2 | 5 | 14.6 | 7.9 | 13.6 | 12.7 | 15.9 | 11 | 11 | 18.1 | 9.5 | 8.2 | 13.2 | 8.3 | 16.9 | 14.6 | 17.5 | inhibition in vivo at 100 mg/kg (Mus musculus [25]): 1.7%; Activity (Mus musculus [26]): Non-toxic; Activity (Mus musculus [27]): Non-toxic; inhibition in vivo at 100 mg/kg (Mus musculus [28]): 7.5%; inhibition in vivo at 100 mg/kg (Mus musculus [29]): 55.2%; Activity (Rattus norvegicus [21]): 11.3%; Activity (Rattus norvegicus [22]): 27.4%; Activity (Rattus norvegicus [23]): 13.2%; Activity (Rattus norvegicus [24]): 23%
CCN1CCc2c(c(C)nn2C(=O)Nc2c(C)cccc2C)C1 | 65.1 | 68.3 | 58 | 38.3 | 69.4 | 73.2 | 41.6 | 70.3 | 66.1 | 63.4 | 58.4 | 37.2 | 18.4 | 13.4 | 46.4 | 61.3 | 26.1 | 77.3 | 67 | 57.8 | inhibition in vivo at 100 mg/kg (Mus musculus [25]): 12.2%; Activity (Mus musculus [26]): Non-toxic; Activity (Mus musculus [27]): Non-toxic; inhibition in vivo at 100 mg/kg (Mus musculus [28]): 78.9%; inhibition in vivo at 100 mg/kg (Mus musculus [29]): 60.5%; Activity (Rattus norvegicus [21]): 44.4%; Activity (Rattus norvegicus [22]): 53.7%; Activity (Rattus norvegicus [23]): 55%; Activity (Rattus norvegicus [24]): 52.6%
